MrgX1 antag – blocks BAM8-22 activation of human MrgX1 receptor. Q96LB2. MRGX1-HEK293 calcium flux, Fluo-4, BAM8-22 antagonism; stronger effect = lower value. B-score at 10 µM. 1.3% of 310,000 active. AID 588676;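 active means calcium-response B-score plate-corrected more than 3 library SD below zero, starting fluorescence within 5 deviations, no agonist response on first addition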;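 further: peak minus trough fluorescence over baseline after final BAM8-22 challenge near maximal dose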
Target sequence (Q96LB2 whole entry, looked up): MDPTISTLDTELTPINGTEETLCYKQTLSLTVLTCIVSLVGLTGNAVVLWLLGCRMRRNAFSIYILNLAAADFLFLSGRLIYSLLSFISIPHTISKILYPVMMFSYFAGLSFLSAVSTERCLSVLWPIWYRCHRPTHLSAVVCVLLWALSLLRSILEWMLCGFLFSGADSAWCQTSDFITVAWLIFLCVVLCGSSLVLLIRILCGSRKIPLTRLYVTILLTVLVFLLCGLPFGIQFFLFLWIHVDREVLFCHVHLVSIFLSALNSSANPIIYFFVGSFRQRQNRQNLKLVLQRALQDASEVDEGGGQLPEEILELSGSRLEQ
RGS4 inh – inhibitors of human RGS4. P49798. 0.45% of 310,000 active. HEK293 M3R/RGS4 inducible, Fluo-4 calcium flux; stronger effect = higher value; triggered by carbachol at its EC20. B-score at 10 µM;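 active means B-score, a plate-corrected calcium signal, over three deviations above library mean, with baseline fluorescence within five deviations of library mean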;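 further: RGS4 expression induced by doxycycline in cells with stable M3 receptor; B-score is computed from the integrated fluorescence ratio over baseline after carbachol; higher B-score means a larger calcium signal and so more RGS4 inhibition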
Target sequence (P49798 whole entry, looked up): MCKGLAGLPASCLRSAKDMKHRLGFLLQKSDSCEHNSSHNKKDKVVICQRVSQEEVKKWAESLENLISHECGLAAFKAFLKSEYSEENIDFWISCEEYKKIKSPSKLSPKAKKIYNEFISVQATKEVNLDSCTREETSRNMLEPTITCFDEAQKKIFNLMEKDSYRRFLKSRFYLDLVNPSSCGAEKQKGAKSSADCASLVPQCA
MrgX1 ag – agonists of human MrgX1 receptor | Q96LB2 | MrgX1-HEK293 cells, Fluo-4 calcium fluorescence, agonist mode; stronger effect = higher value | B-score at 10 µM | 0.44% of 310,000 active;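 active means calcium response B-score plate-corrected fluorescence ratio at least 3 library SD, with starting fluorescence B-score inside 5 SD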
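System – MrgX1-expressing HEK293 cells · Incubation – cells plated overnight, dye loaded 0.5 h 37 °C, 0.5 h room temperature · Technique – kinetic Fluo-4 NW fluorescence of intracellular calcium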
RGS4 act – potentiators or activators of RGS4; B-score at 10 µM; HEK293 M3R/inducible RGS4, carbachol calcium flux Fluo4; stronger effect = lower value; 0.92% of 310,000 active; AID 463111;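 active means B-score of the integrated calcium signal more than 4 SD below the library mean, with starting fluorescence not abnormally high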;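 further: negative B-score means reduced calcium response which marks RGS4 activation or potentiation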
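Assay system: HEK293 FlpIn-TREx cells, stable M3R, doxycycline-inducible RGS4 / Probe or stimulus: carbachol, ECmax concentration / Times: overnight RGS4 induction, 30 min dye load 37 °C, 20 min compound RT / Signal: kinetic calcium fluorescence imaging with Fluo4-AM dye, 2 µM / Measure: Agonist-evoked peak-minus-minimum fluorescence over baseline, integrated ratio, B score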
MrgX1 PAM – human MrgX1 positive allosteric modulation, primary screen. Q96LB2. MrgX1-HEK293, Fluo-4 calcium flux, FDSS; stronger effect = higher value. 0.63% of 310,000 active. B-score at 10 µM;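 active means plate-corrected calcium response at least 3 library SD above typical, normal starting fluorescence, not activating the receptor alone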;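 further: compound read alongside a low EC10 to EC30 dose of BAM8-22 agonist; peak minus trough fluorescence over baseline measured at the second addition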
MrgX1 ant reconf – reconfirmed antagonist of human MrgX1 receptor signaling. remaining BAM8-22 calcium response % of control (stronger effect = lower value), % at 10 µM. MrgX1-HEK293, BAM8-22 calcium flux, Fluo-4; stronger effect = lower value. 19% of 2,300 active. shares compounds with MrgX1 antag;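 active means remaining agonist calcium response no higher than 100% minus 3 SD of agonist-only control wells, with starting fluorescence near control levels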;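 further: agonist BAM8-22 given at a near maximal EC90 to ECmax level; peak minus minimum fluorescence divided by baseline after agonist addition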
HEK293 Ca flux – MrgX1 antagonist counter-screen hit in parental HEK293 cells; shares compounds with MrgX1 antag; 2% of 4,000 active; fluorescence ratio F(max-min)/F0 at 10 µM; Fluo-4 calcium fluorescence, FDSS;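 active means duplicate-averaged calcium fluorescence ratio at least three times the standard deviation of buffer wells, a nonspecific response in parental cells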
HEK293 Ca counter – MrgX1 allosteric activator counter-screen hit in parental HEK293 cells; fluorescence ratio F(max-min)/F0 at 10 µM; parental HEK293 calcium flux, Fluo-4 fluorescence ratio; stronger effect = higher value; 0.4% of 4,000 active; shares compounds with MrgX1 antag;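 active means calcium fluorescence ratio, averaged over duplicates, at least 3 SD of the buffer-well ratio, meaning a nonspecific response in receptor-free cells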;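 further: untransfected parental HEK293 lacking MrgX1 used as counterscreen for MrgX1 allosteric activators; fluorescence change taken during the second addition on a kinetic imager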
HEK293 Ca cntr2 – activity in parental HEK293 cells lacking MrgX1 receptor. shares compounds with MrgX1 antag. Fluo-4 calcium fluorescence (FDSS); stronger effect = higher value. fluorescence ratio F(max-min)/F0 at 10 µM. 8.7% of 4,000 active. AID 624115;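 active means calcium fluorescence ratio at least three times the spread of buffer wells, meaning a non-specific response in parental cells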
Large screens that a line does not name were inactive (follow-up assays come after a bar, where shown). A selection: hits, their analogues and other compounds. The true share with any hit is near 3.5%.

Cc1ccc(C(c2nnnn2C2CCCC2)N2CCN3CCCC3C2)cc1 (stereo not drawn)	MrgX1 antag -6.42 | MrgX1 ant reconf inactive | HEK293 Ca flux inactive | HEK293 Ca counter inactive | HEK293 Ca cntr2 inactive
CCc1ccc(CN(C)C(=O)CC2C(=O)NCCN2Cc2ccoc2)cc1 (stereo not drawn)	none
C=C(C)COc1ccc(-c2nc(N)ncc2Oc2ccc(OC)cc2)c(O)c1	MrgX1 antag -4.62 | MrgX1 ant reconf inactive | HEK293 Ca flux inactive | HEK293 Ca counter inactive | HEK293 Ca cntr2 inactive
Cn1c(=O)c2c(nc(CN3CCOCC3)n2CCc2ccccc2)n(C)c1=O	MrgX1 antag -4.9 | MrgX1 ant reconf inactive | HEK293 Ca flux inactive | HEK293 Ca counter inactive | HEK293 Ca cntr2 inactive
C(=C\c1ccc2ccccc2n1)/c1ccccc1	none
Cn1cc(S(=O)(=O)N2CCCC2)cc1C(=O)N1CCN(c2ccccc2)CC1	MrgX1 antag -7.65 | MrgX1 ant reconf 83.5% | HEK293 Ca flux inactive | HEK293 Ca counter inactive | HEK293 Ca cntr2 inactive
CCN1CCN(S(=O)(=O)c2ccc(C(=O)Nc3sc4c(c3C(N)=O)CCN(CC)C4)cc2)CC1	MrgX1 antag -9.42 | MrgX1 ant reconf inactive | HEK293 Ca flux inactive | HEK293 Ca counter inactive | HEK293 Ca cntr2 inactive
COC(=O)CNC(=O)CNC(=O)Nc1ccccc1	MrgX1 antag -8.1 | MrgX1 ant reconf 83% | HEK293 Ca flux inactive | HEK293 Ca counter inactive | HEK293 Ca cntr2 inactive
O=[N+]([O-])c1cccc(S(=O)(=O)c2cccc([N+](=O)[O-])c2)c1	none
Cc1ccccc1C(=O)Nc1cccc(-c2ccc(N3CCOCC3)nn2)c1	MrgX1 antag -5 | MrgX1 ant reconf inactive | HEK293 Ca flux inactive | HEK293 Ca counter inactive | HEK293 Ca cntr2 inactive
O=C(COc1cccnc1[N+](=O)[O-])c1ccc(Cl)s1	none
O=S(=O)(NCC1CCCO1)c1cnc(Cl)c(Br)c1 (stereo not drawn)	none
Cc1nnc(Oc2ccccc2F)c2ccccc12	MrgX1 antag -6.05 | MrgX1 ant reconf 85.2% | HEK293 Ca flux inactive | HEK293 Ca counter inactive | HEK293 Ca cntr2 inactive
O=C(Nc1cccc(Cl)c1)N(Cc1nc2ccccc2c(=O)[nH]1)Cc1cccs1	none
O=C(COc1cccc2ccccc12)Nc1cc(Cl)ccc1C(=O)O	MrgX1 antag -7.55 | MrgX1 ant reconf 61.7% | HEK293 Ca flux inactive | HEK293 Ca counter inactive | HEK293 Ca cntr2 inactive
COc1ccccc1NC(=O)CCCCCN1C(=O)c2cccc([N+](=O)[O-])c2C1=O	none
COCC(=O)Nc1cc(C(=O)Nc2cccc(C)c2C)ccc1Cl	none
Cc1nc2ccccn2c1C(=O)N/N=C/c1ccc([N+](=O)[O-])cc1	none
Cc1ccc(C(=O)NCCc2nnc3ccc(SCC(=O)Nc4c(C)cc(C)cc4C)nn23)cc1	MrgX1 antag -5.69 | MrgX1 ant reconf inactive | HEK293 Ca flux inactive | HEK293 Ca counter inactive | HEK293 Ca cntr2 inactive
Cc1ccc(/C=C/C(=O)c2ccc(O)cc2)cc1	none
CC(NC(=O)CSc1nnc(-c2cccnc2)n1N)c1ccccc1 (stereo not drawn)	MrgX1 antag -4.56 | MrgX1 ant reconf inactive | HEK293 Ca flux inactive | HEK293 Ca counter inactive | HEK293 Ca cntr2 inactive
O=[N+]([O-])c1cccnc1Oc1ccc(F)cc1	none
O=C(Nc1cccnc1)Nc1ccc(F)c(Cl)c1	MrgX1 antag -5.21 | MrgX1 ant reconf 69.0% | HEK293 Ca flux inactive | HEK293 Ca counter inactive | HEK293 Ca cntr2 inactive
Cc1ccc(-c2noc(C3CCN(C(=O)Nc4ccc(C#N)cc4)CC3)n2)o1	MrgX1 antag -4.64 | MrgX1 ant reconf 76.1% | HEK293 Ca flux inactive | HEK293 Ca counter inactive | HEK293 Ca cntr2 inactive
Cc1ncc(CO)c2c1Oc1nc(-c3ccccc3)nc(SCC(=O)N3CCOCC3)c1C2	none
Cn1cnnc1SCC(=O)c1ccc(O)c(O)c1	none
CCOC(=O)c1sc(N(Cc2ccccc2)C(=O)CSc2nnc(C3CC3)n2N)nc1C	none
NNC(=O)c1[nH]c2ccc([N+](=O)[O-])cc2c1-c1ccccc1	none
Cc1ccc(NC(=O)CCNS(=O)(=O)c2cc(Br)cnc2N)c(Cl)c1	MrgX1 antag -5.51 | MrgX1 ant reconf inactive | HEK293 Ca flux inactive | HEK293 Ca counter inactive | HEK293 Ca cntr2 inactive
COc1ccc(NC(=O)c2cc3cccc(OC)c3oc2=Nc2ccc(C(=O)O)cc2)cc1OC	none (no result: MrgX1 antag, MrgX1 ag, MrgX1 PAM)
Cc1cc(C)c(C(N)=O)c(Nc2cccc(Cl)c2C)n1	none
Cc1nc2cc(C(=O)NCc3ccc4c(c3)OCO4)ccc2n1-c1ccc(Br)cc1	MrgX1 antag -4.82 | MrgX1 ant reconf inactive | HEK293 Ca flux inactive | HEK293 Ca counter inactive | HEK293 Ca cntr2 inactive
CCCSCCCNC(=O)CC1Oc2ccccc2NC1=O (stereo not drawn)	MrgX1 antag -4.92 | MrgX1 ant reconf inactive | HEK293 Ca flux inactive | HEK293 Ca counter inactive | HEK293 Ca cntr2 inactive
Cn1c(SCC(=O)c2cc(Cl)c(Cl)s2)nnc1-c1ccco1	MrgX1 antag -4.8 | MrgX1 ant reconf inactive | HEK293 Ca flux inactive | HEK293 Ca counter inactive | HEK293 Ca cntr2 inactive
CC(=O)Nc1cccc(C(=O)OC(C)C(=O)NC(=O)NC2CCCCC2)c1 (stereo not drawn)	MrgX1 antag -9.9 | MrgX1 ant reconf inactive | HEK293 Ca flux inactive | HEK293 Ca counter inactive | HEK293 Ca cntr2 inactive
Cc1cccc(-c2nc(CSCC(=O)N3CCN(c4ccccn4)CC3)c(C)o2)c1	MrgX1 antag -8.03 | MrgX1 ant reconf 58.1% | HEK293 Ca flux inactive | HEK293 Ca counter inactive | HEK293 Ca cntr2 inactive
O=C1CCSc2ccc(Cl)cc2N1Cc1ccccc1	MrgX1 antag -4.56 | MrgX1 ant reconf 75.1% | HEK293 Ca flux inactive | HEK293 Ca counter inactive | HEK293 Ca cntr2 inactive
CC(C)OC(=O)CSc1nnc(-c2ccc(C(C)(C)C)cc2)n1N	none
COc1ccc2nc(NC(=O)CSCC(=O)Nc3cc(C)on3)sc2c1	none
Cn1c(SCC(=O)Nc2ccc3c(c2)OCCO3)nnc1-c1ccco1	MrgX1 antag -4.9 | MrgX1 ant reconf inactive | HEK293 Ca flux inactive | HEK293 Ca counter inactive | HEK293 Ca cntr2 inactive
COc1ccccc1N(C)S(=O)(=O)c1ccc(C(=O)N2CCCC(C(F)(F)F)C2)cc1 (stereo not drawn)	none
NC(=O)COC(=O)CNC(=O)c1sc2ccccc2c1Cl	none
Oc1c(C=Nc2cccnc2)sc2ccccc12	MrgX1 antag -4.92 | MrgX1 ant reconf inactive | HEK293 Ca flux inactive | HEK293 Ca counter inactive | HEK293 Ca cntr2 inactive
CN(CC(=O)Nc1ccccc1Cl)C(=O)c1cc(-c2cccs2)nn1-c1ccccc1	none
N#Cc1ccc(-c2cn3c(n2)SCC3)cc1	none
Cc1nnc(NC(=O)C2CSC3(C)CCC(=O)N23)s1 (stereo not drawn)	none

Screening results deposited in PubChem by Johns Hopkins Ion Channel Center.
